Common to all, as to assay type: functional
One test has as its system SF-268. Kind of test: Antitumor activity against human SF268 cells after 48 hrs. To be noted: SF-268, 48 h. The gist of the method: (§1)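 NCI-derived lines grown as monolayers in RPMI-1640 with 5% heat-inactivated FBS and 2 mM glutamine, 37 °C, 5% CO2. Plated at 1.5 × 10⁵ cells/mL (MCF-7, SF-268) or 0.75 × 10⁴ cells/mL (NCI-H460) and incubated 24 h. Continuous 48 h exposure to five serial concentrations (DMSO ≤0.5%). Sulforhodamine B stain, A492. GI50 is 50% net-growth inhibition from dose-response curves. Experiments run independently in duplicate.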

For another test, the system named is NCI-H460. Nature of the test: Antitumor activity against human NCI-H460 cells after 48 hrs. Particulars: NCI-H460, 48 h. The gist of the method:
as §1

The subject of the next test is MCF7. Nature of the test: Antitumor activity against human MCF7 cells after 48 hrs. Particulars: MCF7, 48 h. The gist of the method: as §1

As a reminder, the GI50 is the concentration that inhibits growth by half. Turning to `COC(=O)c1[nH]c2ccccc2c1-c1cccc2c1sc1ccccc12`, the GI50 in the test with SF-268 turned out to be 17 µM; with NCI-H460, 12.7 µM; with MCF7, 11 µM.

For `COC(=O)c1[nH]c2ccc3c4ccccc4sc3c2c1-c1ccccc1`, the concentration for 50% growth inhibition (GI50) with SF-268 turned out to be 50 µM; with NCI-H460, 40.3 µM; with MCF7, 72.7 µM.

Turning to `COC(=O)c1[nH]c2ccccc2c1-c1cccc2c1oc1ccccc12`, the results for the concentration for 50% growth inhibition (GI50) in the test on SF-268, in the test on NCI-H460 and with MCF7 were 35 µM, 18 µM and 26.5 µM, respectively.

Regarding `COc1cccc2c1C(=O)c1c(O)c3c(c(O)c1C2=O)C[C@@](O)(C(=O)CO)C[C@@H]3O[C@H]1C[C@H](N)[C@H](O)[C@H](C)O1` [DOXORUBICIN], the GI50 in the test on SF-268 stood at 0.094 µM; in the test on NCI-H460, 0.094 µM; in the test on MCF7 it was 0.0428 µM.

These data come from ChEMBL document CHEMBL1150304, “Synthesis of new heteroaryl and heteroannulated indoles from dehydrophenylalanines: Antitumor evaluation” (2008).
